Screening results deposited in PubChem by several laboratories.
A selection: hits, their analogues and other compounds. The true share with any hit is near 1.7%.
Rpn11 block: Rpn11 (PSMD14) deubiquitinase inhibitors, primary screen, biochemical, fluorescence polarization, uHTS | 26S proteasome non-ATPase regulatory subunit 14 (Homo sapiens), O00487 | human 26S proteasome, Ub4-pepOG fluorescence polarization; 20S core pre-blocked with epoxomicin | AID 588493, 2011 | hit rate 0.59% among 360,000 | inhibition, % at 20 µM;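 active = inhibition at 20 µM, scaled to each plate's controls, above about 33%, limit read from the data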
PLC-beta3 inh: human PLC-beta3 inhibitors, primary screen, biochemical, fluorescence | AID 720704, 2013 | inhibition, % at 12.2 µM | Purified PLC-beta3, fluorogenic substrate | 1-phosphatidylinositol 4,5-bisphosphate phosphodiesterase beta-3 (Homo sapiens), Q01970 | hit rate 0.18% among 370,000; in the data active = inhibition above about 11%
UCH37 inh: inhibitors of human UCH37 deubiquitinase, primary screen, biochemical, Ub-AMC cleavage, fluorescence. Ubiquitin carboxyl-terminal hydrolase isozyme L5 (Homo sapiens), Q9Y5K5. hit rate 0.33% among 330,000. purified proteasome/UCH37. inhibition, % (no concentration beside the values);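 active = mean inhibition over replicate wells above about 20%, limit read from the data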
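system = Proteasome-associated human UCH37 deubiquitinase | amount = 0.15 nM proteasome as dispensed | medium = pH 7.4 Tris-HCl (50 mM) with ovalbumin, ATP-MgCl2, DTT | incubation = 30 min preincubation with enzyme, 25 min cleavage at room temperature | detection = AMC fluorescence 355/460 nm | read-out basis = percent inhibition | controls = no-proteasome and no-compound wells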
PLCg1 inh: PLC-gamma1 enzyme inhibitors, primary screen, biochemical, fluorescence, purified enzyme | 1-phosphatidylinositol 4,5-bisphosphate phosphodiesterase gamma-1 (Homo sapiens), P19174 | fluorogenic substrate | inhibition, % at 12.2 µM | hit rate 0.84% among 370,000; in the data active = inhibition above about 9.5%
Rpn11 confirm: Rpn11 (PSMD14) deubiquitinase inhibitors, confirmation, biochemical, fluorescence polarization, single concentration; inhibition, % at 20 µM; shares compounds with Rpn11 block; purified human 26S proteasome, Ub4-pepOG fluorescence polarization; proteasome pretreated with epoxomicin; hit rate 29% among 1,900; AID 602318, 2012
MMP-2 inh: MMP-2 enzyme inhibition, confirmation, counter-screen for RPN11 inhibitor project, biochemical, fluorescence, single concentration; recombinant MMP-2, FRET peptide cleavage fluorescence; inhibition, % at 20 µM; hit rate 4% among 1,900; shares compounds with Rpn11 block;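 note: human MMP-2 activated beforehand with APMA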
Thrombin inh: bovine thrombin protease inhibition, confirmation, counter-screen for Rpn11 inhibitor project, biochemical, fluorescence polarization, single concentration. hit rate 13% among 1,900. inhibition, % at 20 µM. shares compounds with Rpn11 block. bovine thrombin cleavage of Ub4-pepOG. AID 602333, 2012;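 active = mean inhibition at least 40% at 20 µM, or signal 3 deviations below plate average, so some actives read negative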
A number is an active result; - = inactive; . = no result shown; + = active, no number. Cut-off read from the data, not from the text of the source, unless noted: active = inhibition above about 40%; inactive = the rest.

SMILES | Rpn11 block | PLC-beta3 inh | UCH37 inh | PLCg1 inh | Rpn11 confirm | MMP-2 inh | Thrombin inh
N#CCC(=O)Nc1ccc(C(=O)OCC(=O)NC(=O)NCc2ccco2)cc1 | 45 | - | - | - | - | 41 | -
O=C(CCCN1C(=O)/C(=C/c2ccccc2)SC1=S)Nc1ccc(C(=O)O)c(O)c1 | - | - | . | - | . | . | .
COC(=O)c1ccc(NC(=O)c2ccc(NC(=O)c3ccco3)cc2)cc1 | 96 | - | - | - | 85 | - | -
O=C(CN1C(=O)NC2(CCCCCC2)C1=O)Nc1cccc(F)c1 | - | - | - | - | . | . | .
CC(=O)Nc1ccc(/C(C)=N/NC(=O)c2ccc(COc3ccccc3Cl)o2)cc1 | 70 | - | . | - | 46 | - | -
O=C(NN=Cc1cc(Br)c(Br)o1)c1cccnc1 | . | . | - | . | . | . | .
CCN(CC)C(=O)CSc1nc2c(sc(=S)n2-c2ccccc2OC)c(=O)n1-c1ccccc1 | 40.7 | - | - | - | - | - | -
COc1ccc(C=C2SC(=S)N(CCCC(=O)Nc3ccc(C(=O)O)c(O)c3)C2=O)cc1OC | 45 | - | . | - | 97 | - | 79
C=CCn1c(CNc2ccccc2)nnc1SCC(=O)NN=Cc1ccc(O)cc1O | . | . | - | . | . | . | .
COc1ccc(/C=N/NC(=O)c2ccc(COc3ccccc3Cl)o2)cc1 | - | - | . | - | . | . | .
CN(C)C=Nc1sc2c(c1C#N)CCCC2 | . | . | - | . | . | . | .
O=C(/C=C/c1ccc(Br)cc1)c1ccc(NC(=O)c2ccco2)cc1 | 55 | - | - | - | - | - | -
O=C1C(=O)c2c(C(=O)c3ccccc3)coc2-c2ccccc21 | - | - | - | - | . | . | .
CCOc1ccc(S(=O)(=O)NCCC(=O)N2CCN(c3ncccn3)CC2)cc1 | - | - | - | - | . | . | .
Cc1ccc(-c2ccc(S(=O)(=O)N3CC(C)OC(C)C3)cc2)cc1 (stereo not drawn) | 64.3 | - | - | - | - | - | -
COc1ccccc1NC(=O)CN1CCN(c2ccc(F)cc2)CC1 | - | - | . | - | . | . | .
CCCCOc1nc2ccccc2nc1C(C#N)C(=O)NC1CCCCC1 (stereo not drawn) | 56 | - | - | - | - | - | -
O=C(Nc1ccc(Oc2ncnc3cc(Cl)ccc23)nc1)c1cccs1 | 50.5 | - | - | - | - | - | -
CCCSC1=N/C(=C\C=C\c2ccco2)C(=O)S1 | 81.1 | - | - | - | - | - | -
COc1cc([N+](=O)[O-])cc(/C=N/NC(=O)c2cncc(Br)c2)c1O | 60 | - | . | - | 49 | - | -
Cc1cc(C)cc(NC(=O)c2ccc(NC(=O)c3ccco3)cc2)c1 | - | - | - | - | . | . | .
COc1ccc(N2CCN(CC(O)COc3ccc4c(c3)CCC4)CC2)cc1 (stereo not drawn) | 105 | - | - | - | - | - | -
COc1ccc(S(=O)(=O)N2CCCC(C(=O)NCc3ccncc3)C2)cc1 (stereo not drawn) | + | - | - | - | - | - | -
CCn1c(SCC(=O)Nc2cc(C)on2)nnc1-c1cccnc1 | - | . | - | . | . | . | .
C=CCNC(=O)/C(C#N)=C/c1c(N(Cc2ccccc2)Cc2ccccc2)nc2ccccn2c1=O | 46 | - | - | - | - | - | -
SMILES | Rpn11 block | PLC-beta3 inh | UCH37 inh | PLCg1 inh | Rpn11 confirm | MMP-2 inh | Thrombin inh
O=C(CCCn1c(=S)[nH]c2ccccc2c1=O)N1CCN(c2cccc(Cl)c2)CC1 | 96 | - | - | - | 64 | 65 | -
CC(/C=N\NC(=O)Cn1cncn1)=C/c1ccc(C(C)C)cc1 | - | - | . | - | . | . | .
COC(=O)NN=Cc1cc([N+](=O)[O-])cc(Br)c1O | . | . | - | . | . | . | .
O=C(c1ccc(F)cc1)C1CCN(C(=S)Nc2ccccc2Cl)CC1 | - | - | - | - | . | . | .
O=C1NC(=Nc2ccc3ccccc3c2)S/C1=C/c1ccco1 | 39.8 | - | - | - | - | - | -
O=C(N/N=C/c1ccc(-c2ccc(S(=O)(=O)Nc3ncccn3)cc2)o1)c1cc2ccccc2cc1O | 50 | - | . | - | 51 | - | -
O=C(O)c1ccc(NN=Cc2cc3cc4c(cc3nc2Cl)OCCO4)cc1 | . | . | - | . | . | . | .
Cc1ccc(CO/N=C\Cc2snc(Sc3ncc(C(F)(F)F)cc3Cl)c2C#N)cc1 | 45 | - | . | - | 60 | - | 49
CSc1ccc(/C=C2\C(=N)N3N=C(CC(=O)N4CCOCC4)SC3=NC2=O)cc1 | - | - | - | - | . | . | .
COc1ccc(Cl)cc1NC(=O)CC(C)=NNC(=O)CCc1ccccc1 | . | . | - | . | . | . | .
CC1CCCCC1=NNc1ccc(S(N)(=O)=O)cc1[N+](=O)[O-] (stereo not drawn) | . | . | - | . | . | . | .
CCc1ccccc1OCC(=O)Nc1ccc(N2CCCC2)cc1C | 88 | - | - | - | 43 | - | -
O=C(/C=C\Nc1ccc2c(c1)OCO2)c1ccc2c(c1)OCO2 | 38 | - | - | - | - | - | -
Cc1cc(SCC(=O)c2ccc(Cl)cc2)nc(=O)[nH]1 | 37 | - | - | - | - | - | -
CCCCCCn1ccc(=N)cc1 | - | - | - | - | . | . | .
COc1cc([N+](=O)[O-])cc(/C=N/NC(=O)c2cc(C)nc3ccccc23)c1O | - | - | . | - | . | . | .
Cc1cccc(C=NNC(=O)c2ccc(Cl)cc2)c1O | . | . | - | . | . | . | .
CC(=O)Oc1ccc(C(=O)Nc2ccc3c(c2)C(=O)N(CCC(=O)O)C3=O)cc1 | - | - | - | - | . | . | .
COc1ccc(N/C=C\C(=O)c2ccc3c(c2)OCO3)cc1 | - | - | - | - | . | . | .
C=CCn1c2ccccc2c2nnc(SCC(N)=O)nc21 | 45.2 | - | - | - | - | - | -
CC(=O)Nc1ccc2c(c1)C(=O)N(c1ccc(C)cc1)C2=O | - | - | - | - | . | . | .
Cc1[nH]c2ccccc2c1/C=N/Nc1ccc([N+](=O)[O-])cc1 | 119.2 | - | . | - | 83.4 | - | 81.1
O=C(N/N=C/c1ccc(Cl)cc1Cl)c1ccc2nc[nH]c2c1 | 62 | - | . | - | 63 | - | -
COc1cc([N+](=O)[O-])cc(/C=N/NC(=O)c2cc(-c3ccccc3)nc3ccccc23)c1O | 89 | - | . | - | 68 | - | -
